Assay results collected from several papers.
Target: Serine/threonine-protein kinase MRCK alpha (CDC42BPA, Homo sapiens, UniProt Q5VT25)

Compound | effect on | method | tested at | remaining binding
CN(C)CC#Cc1ccc(OCCCc2sc(N3CCc4cccc(C(=O)Nc5nc6ccccc6s5)c4C3)nc2C(=O)O)c(F)c1 | cell-free assay | competition with immobilised ligand | 1 µM | 97%
Nc1ncc2c(n1)-c1c([nH]c3ccc(C#CC4CC4)cc13)CCCC2 | binding | competition with immobilised ligand | 1 µM | 88%
COc1cnc(Nc2cccc(S(N)(=O)=O)c2)nc1N1CCN(c2ccccc2)C(=O)C1 | binding | competition with immobilised ligand | 1 µM | 100%
CC1CCCN1c1nccc(-c2cnn3ncccc23)n1 (stereo not shown) | binding |  | 1 µM | 100%
Cc1cnc(Nc2ccc(C(=O)N3CCC(N4CCCC4)CC3)cc2)nc1-c1cc2ccccc2s1 | binding | competition with immobilised ligand | 1 µM | 10%
CCN1CCN(Cc2ccc(C(=O)Nc3ccc(C)c(Oc4ccc5c(c4)CC(=O)N5)c3)cc2C(F)(F)F)CC1 | binding | competition with immobilised ligand | 1 µM | 100%
Cc1cnn2ncc(-c3ccnc(N(C)C)n3)c2c1 | binding |  | 1 µM | 87%
O=C(NCC1CCOCC1)c1n[nH]cc1NC(=O)c1c(F)cccc1F | binding | competition with immobilised ligand | 1 µM | 100%
C[C@@H](c1ccc(-n2cnc3c(N)ncnc32)cc1)N1CCc2nn(C)c(Cc3ccccc3)c2C1=O | binding | competition with immobilised ligand | 0.1 µM | 91%
COc1ncc2cc3ccccc3nc2c1C#N | cell-free assay | competition with immobilised ligand | 5 µM | 100%
Cc1cc(NC(=O)c2cccc(S(F)(F)(F)(F)F)c2)cc(-n2ccn3nc(-c4cccnc4)cc23)c1 | cell-free assay | competition with immobilised ligand | 1 µM | 88.5%
F[C@@H]1CCN(c2nccc(-c3cnn4ncccc34)n2)C1 | binding |  | 1 µM | 100%
CS(=O)(=O)N1CCCC(NC(=O)[C@H](CCC2CCCCC2)NC(=O)c2ccc(CNc3ncnc4c3nnn4-c3ccccc3)cc2)C1 (stereo partly shown) | cell-free assay | competition with immobilised ligand | 0.1 µM | 100%
O=C(c1ccc(Nc2nccc(-c3cc4ccccc4s3)n2)cc1)N1CCC(N2CCCC2)CC1 | binding | competition with immobilised ligand | 1 µM | 65%
N[C@H]1CCN(c2nccc(-c3cnn4ncccc34)n2)C1 | binding |  | 1 µM | 84%
FC(F)(F)Oc1cccc(-c2cnc3ccc(-c4ccncc4)nn23)c1 | cell-free assay | competition with immobilised ligand | 5 µM | 69%
CCC(=N\O)/C(C)=C/c1ccc(F)cc1 | cell-free assay | competition with immobilised ligand | 1 µM | 100%
CN(c1nccc(-c2cnn3ncccc23)n1)C1CC1 | binding |  | 1 µM | 100%
O=C(Nc1cccnn1)N1CCC(=Cc2cccc(Oc3ccc(C(F)(F)F)cn3)c2)CC1 | cell-free assay | competition with immobilised ligand | 1 µM | 95%
CN(C)c1ncc(F)c(-c2cnn3ncccc23)n1 | binding |  | 1 µM | 100%
C[C@@]1(Cc2ccc(C#N)cc2)C(=O)N(c2cc(Cl)cc(Cl)c2)c2ncc(C(=O)NC3(c4nc(C5CCC5)no4)CC3)n21 | cell-free assay | competition with immobilised ligand | 1 µM | 100%
O=C(c1ccc(Nc2ncc(Cl)c(-c3ccc(Cl)s3)n2)cc1)N1CCC(N2CCCC2)CC1 | binding | competition with immobilised ligand | 1 µM | 53%
